Experimental data from different studies.
Protocols differ between the studies behind these lines.
Cell line: NCI-H322M
Effect on: cell growth or viability

| Structure (SMILES) | method | time | endpoint | result |
| --- | --- | --- | --- | --- |
| CCc1n(Cc2ccc3ccccc3n2)cc[n+]1Cc1ccc2ccccc2c1 | SRB | – | TGI | 13.8 µM |
| O=C1NC(=NCc2cccs2)S/C1=C\c1ccc2ncccc2c1 | – | – | IC50 | > 10 µM |
| COc1cc(-c2ccc(-c3ccc(C(=N)N)nc3)s2)cc(OC)c1OC | SRB | – | GI50 | 3.23 µM |
| COc1ccc(C(=O)/C=C/c2cccnc2)cc1S(N)(=O)=O | SRB | 48 h | GI50 | 12.3 µM |
| S=C([S][Au-][P+](CCCCCC[P+]([Au-][S]C(=S)n1cccn1)(c1ccccc1)c1ccccc1)(c1ccccc1)c1ccccc1)n1cccn1 | SRB | – | GI50 | 0.417 µM |
| c1ccc2cc(Cn3cc[n+](Cc4ccc5ccccc5c4)c3)ccc2c1 | SRB | – | TGI | 21.3 µM |
| Cc1cc(C)n(C(=S)[S][Au][PH](CCCCCC[PH]([Au][S]C(=S)n2nc(C)cc2C)(c2ccccc2)c2ccccc2)(c2ccccc2)c2ccccc2)n1 | SRB | – | GI50 | 0.423 µM |
| COc1ccc(C(=O)/C=C/c2cc3c(cc2Br)OCO3)cc1S(N)(=O)=O | SRB | 48 h | GI50 | 3.8 µM |
| COc1ccc(-c2ccc(-c3ccc(C(=N)N)nc3)s2)cc1 | SRB | – | GI50 | 1.59 µM |
| O=C1NCCc2[nH]c(-c3ccncc3)cc21 | – | – | IC50 | > 10 µM |
| CCc1n(Cc2ccc3ccccc3n2)cc[n+]1Cc1ccc2ccccc2n1 | SRB | – | TGI | 41.9 µM |
| COc1cccc(Oc2ccccc2NC(=O)CNC(=O)c2cccc3ccccc23)c1 | SRB | 48 h | GI50 | 1.29 µM |
